Compound activity (PubChem BioAssay)
Rows were chosen to be rich in hits. Some 3.4% of all compounds tested hit in one or more screens of this group.
LANA-H2A inh = blocks KSHV LANA binding to histone H2A/H2B. AID 2629. hit rate 0.6% among 320,000. Q9QR71. cell-free LANA-H2A/H2B peptide, fluorescence polarization. inhibition, % (concentration not given with the values); in the data active = inhibition mostly above about 10%, no sharp cut-off; inactive = mostly below about 6.7%
Target sequence (Q9QR71 whole entry, looked up): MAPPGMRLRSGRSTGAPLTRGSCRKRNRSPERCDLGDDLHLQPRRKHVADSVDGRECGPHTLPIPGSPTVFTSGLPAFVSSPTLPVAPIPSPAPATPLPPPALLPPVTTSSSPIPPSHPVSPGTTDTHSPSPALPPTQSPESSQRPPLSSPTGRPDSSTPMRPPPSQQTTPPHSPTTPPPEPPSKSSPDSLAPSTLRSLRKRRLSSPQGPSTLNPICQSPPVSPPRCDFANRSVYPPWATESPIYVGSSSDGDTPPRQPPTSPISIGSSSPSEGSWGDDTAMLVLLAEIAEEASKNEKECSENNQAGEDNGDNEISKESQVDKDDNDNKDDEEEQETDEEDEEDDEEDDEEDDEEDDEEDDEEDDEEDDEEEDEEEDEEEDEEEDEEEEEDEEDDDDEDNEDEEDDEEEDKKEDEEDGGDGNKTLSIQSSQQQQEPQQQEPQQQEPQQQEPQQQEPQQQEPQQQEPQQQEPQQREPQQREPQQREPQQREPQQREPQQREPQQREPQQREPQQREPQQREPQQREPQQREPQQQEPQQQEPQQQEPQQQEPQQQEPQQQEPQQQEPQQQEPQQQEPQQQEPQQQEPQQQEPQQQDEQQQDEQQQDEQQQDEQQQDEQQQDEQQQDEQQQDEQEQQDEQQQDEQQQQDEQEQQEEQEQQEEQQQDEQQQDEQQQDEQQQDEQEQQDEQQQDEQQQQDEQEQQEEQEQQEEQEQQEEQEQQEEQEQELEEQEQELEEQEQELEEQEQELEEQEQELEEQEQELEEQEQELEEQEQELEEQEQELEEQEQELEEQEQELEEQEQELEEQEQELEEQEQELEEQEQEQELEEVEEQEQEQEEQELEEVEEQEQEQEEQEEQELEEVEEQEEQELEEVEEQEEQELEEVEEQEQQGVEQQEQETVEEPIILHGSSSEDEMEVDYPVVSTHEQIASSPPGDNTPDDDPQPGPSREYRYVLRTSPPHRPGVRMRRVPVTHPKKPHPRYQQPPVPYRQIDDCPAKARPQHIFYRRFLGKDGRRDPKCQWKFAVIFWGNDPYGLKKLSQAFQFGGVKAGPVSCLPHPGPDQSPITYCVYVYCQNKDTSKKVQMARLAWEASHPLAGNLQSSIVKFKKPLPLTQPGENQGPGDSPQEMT
TRPN1 ag = activates the zebrafish TRPN1 channel; HEK293 zebrafish TRPN1-YFP, Fluo-8 calcium fluorescence; 100% = response to 87 µM carbachol; activation, % at 3 µM; hit rate 0.18% among 220,000; AID 1424;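 active = activation above its plate's cutoff, the mean activation of test wells on that plate plus 3 SD, cut at about 19% in these data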;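 also: 0% = DMSO alone and 100% = 87 µM carbachol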
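Control set: carbachol 87 µM as high control, DMSO as low control; system: HEK293 stable line with zebrafish TRPN1-YFP; read-out: % activation versus carbachol response; detection: intracellular calcium fluorescence with Fluo-8; doses: single test compound dose, 3 µM nominal, 0.3% DMSO; schedule: dye 1 h 37 °C plus 30 min RT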
TAAR1 agonist = agonists of human TAAR1. activation, % at 3 µM. CHO RD-HGA16 TAAR1, Fluo-8 calcium fluorescence; vehicle wells 0%, saturating PEA agonist 100%. Q96RJ0. hit rate 0.99% among 360,000;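 active = activation above the mean activation of all test compounds in the run plus 3 SD, cut at about 38% in these data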
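Signal – calcium-sensitive Fluo-8 signal, excitation 470-495, emission 515-575 nm · System – RD-HGA16 (CHO) cells co-expressing Gα16 and hTAAR1 · Incubation – 17-24 h seeding, 75 min 37 °C dye, 30 min RT · Compound dosing – 3 µM single concentration · Repeats – no replicates (n 1)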
GPR7 antag = antagonists of human GPR7 (neuropeptides B/W receptor 1). P48145. GPR7-expressing cells, fluorescence antagonist assay. inhibition, % at 4.4 µM. hit rate 1.1% among 290,000; in the data active = inhibition above about 16%, passing the limit was not always enough;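 also: cells stimulated with the agonist NPW; 0% = agonist with vehicle and 100% = vehicle without agonist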
TAAR1 antagonist = antagonists of human TAAR1 | CHO RD-HGA16 TAAR1, Fluo-8 calcium fluorescence, antagonist | inhibition, % at 3 µM | hit rate 1.5% among 360,000 | AID 624466;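 active = inhibition above a per-plate cutoff, the mean inhibition of test compounds on that plate plus 3 SD, cut at about 49% in these data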;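 also: 0% = DMSO plus EC80 beta-PEA response and 100% = DMSO alone without agonist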
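Assay system: RD-HGA16 CHO cells with stable hTAAR1 and Gα16 / Reagent: EC80 β-phenethylamine stimulus / Doses: 3 µM, single point / Timing: dye loading 75 min at 37 °C, then 30 min room temperature / Measured by: Fluo-8 intracellular calcium dye fluorescence, real-time kinetic reads / Controls: vehicle wells and EC80 agonist wells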
TRPML3 ag = activates the human TRPML3 channel | Q8TDD5 | AID 1448 | hit rate 0.29% among 220,000 | activation, % at 3 µM | HEK293 TRPML3-YFP, Fluo-8 calcium fluorescence; 100% = the carbachol control signal;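 active = activation above its plate's cutoff, the mean activation of the plate's test wells plus 3 SD, cut at about 12% in these data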;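 also: 0% = DMSO only wells and 100% = carbachol wells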
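system = HEK293 cells stably carrying human TRPML3-YFP | doses = one concentration, 3 µM nominal, 0.3% DMSO | timing = dye loading 1 h 37 °C then 30 min ambient, 125 s read | detection = Fluo-8 calcium dye fluorescence, ex 470-495, em 515-575 nm | benchmarks = high control carbachol 87 µM, low control DMSO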
nonsel antag count = nonselective antagonist in TAAR1 antagonist counter-screen; counterscreen cell line, calcium fluorescence, antagonist mode; AID 651780; hit rate 77% among 2,400; inhibition, % at 3 µM; shares compounds with TAAR1 antagonist; in the data active = inhibition above about 22%;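 also: CHO-Ga16 host cells stimulated with ATP at an EC80 level; 0% = agonist EC80 plus vehicle and 100% = vehicle without agonist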
TAAR1 antag conf = confirmation of human TAAR1 antagonists. shares compounds with TAAR1 antagonist. TAAR1-expressing cells, fluorescence antagonist read-out. inhibition, % at 3 µM. hit rate 40% among 2,400. AID 651785; in the data active = inhibition above about 49%;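 also: CHO-Ga16 host cells challenged with agonist PEA near its EC80; 0% = agonist at EC80 plus vehicle and 100% = vehicle with no agonist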
Ga16 nonsel ag = nonselective Ga16 agonist in TAAR1 antagonist counter-screen | shares compounds with TAAR1 antagonist | Ga16-expressing cells, calcium fluorescence, agonist counterscreen | activation, % at 3 µM | hit rate 18% among 2,400 | AID 651953; in the data active = activation above about 12%;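 also: 0% = vehicle wells and 100% = saturating stimulus response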
TAAR1 ag count = TAAR1 agonism, antagonist counter-screen; shares compounds with TAAR1 antagonist; hTAAR1 cell line, fluorescence activation, agonist mode; activation, % at 3 µM; hit rate 2% among 2,400; in the data active = activation above about 37%;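 also: CHO cells stably expressing TAAR1 with calcium dye readout; 0% = DMSO vehicle and 100% = full agonist response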
An asterisk follows results filed as active; / = no result given.

SMILES	LANA-H2A inh	TRPN1 ag	TAAR1 agonist	GPR7 antag	TAAR1 antagonist	TRPML3 ag	nonsel antag count	TAAR1 antag conf	Ga16 nonsel ag	TAAR1 ag count
O=C(OCn1ncc(Cl)c(Cl)c1=O)c1ccc(C(F)(F)F)cc1	/	1.6	12.7	-4.4	66.4*	-0.3	35.2*	39.5	6.3	7.5
O=[N+]([O-])c1ccc(-c2nc3ccc([N+](=O)[O-])cc3[nH]2)cc1	1.9	9.2	12.5	4.6	15.1	1.9	/	/	/	/
O=C(NCc1ccccc1)C(c1ccc(O)cc1)N(C(=O)c1cnccn1)c1ccccc1 (centres undefined)	-4.2	/	16.5	-1.5	62.7*	/	33.7*	52.6*	10.6	10.7
FC(F)(F)c1ccc2c(c1)nc1n2CCCC1	0.2	0.7	4.3	-6.5	22.3	1.9	/	/	/	/
C[C@H](CO)N1C[C@H](C)[C@H](CN(C)C(=O)Nc2cccc3ccccc23)Oc2ncc(Br)cc2C1=O	/	/	3.7	/	-0.9	/	/	/	/	/
C[C@H]1CN(C(=O)OC(C)(C)C)CCN1c1ccc(Br)c(C#N)c1	/	/	-0.4	/	51.8*	/	37.9*	45.3	11.3	13.5
COC(=O)C(Cc1cccc(C)n1)(c1ccccc1)c1ccccc1	2.9	/	19.8	-13.4	-13.9	/	/	/	/	/
CCO[C@@H]1OC(C(=O)NCc2nc3ccccc3[nH]2)=C[C@H](c2csc3ccccc23)[C@H]1CCCO	2.8	1.1	19.3	-11.1	53.4*	0.7	30.4*	35.0	5.0	4.6
COc1cccc(-c2cnc3c(NC(C)=O)cc(-c4ccsc4)cn23)c1	/	/	6.5	/	73.4*	/	41.0*	66.4*	13.5*	12.0
CN(C(=O)c1cccc(NC(=O)Cc2ccc(NC(=O)C3CCN(C(=O)CCc4ccccc4)CC3)cc2)c1)C1CCCC1	/	/	0.8	/	-10.7	/	/	/	/	/
Cc1ccc2nc(-c3cccc(SC4CCCCC4)c3)c(NCc3ccccc3)n2c1	/	/	8.1	/	84.2*	/	37.0*	60.6*	4.2	8.0
CC(=O)c1c(C)nc2ccccc2c1N	0.2	0.2	12.8	-11.9	-6.1	0.1	/	/	/	/
Cc1cc(C(=O)CN2C(=O)C(=O)N(Cc3ccccc3)C2=O)c(C)n1Cc1ccccc1	2.2	/	7.4	/	18.1	/	/	/	/	/
Cc1ccc2nc(-c3ccccc3)cc(C(=O)N3CCN(c4ccccc4O)CC3)c2c1	1.6	/	12.0	/	66.0*	/	33.3*	50.7*	7.6	8.2
COc1ccc(N(CC(=O)NCCSc2ccccc2)S(=O)(=O)c2ccccc2)c(OC)c1	0.7	/	13.0	/	58.7*	/	32.6*	54.6*	7.3	7.5
O=C(Nc1nccs1)c1cn(-c2ccccc2)nc1-c1ccccc1	-2.2	-0.2	6.5	18.7*	71.8*	0.8	12.4	38.0	3.1	2.3
O=C(c1cc(-c2ccncc2)nc2ccccc12)N1CCN(c2ccccc2O)CC1	5.0	/	15.7	-2.8	60.2*	/	29.1*	46.3	8.4	9.6
O=C(NCCc1ccc(Cl)cc1)c1ccc(CS(=O)Cc2ccccc2Cl)o1 (centres undefined)	-0.1	/	8.9	-5.8	60.3*	/	29.1*	40.4	8.6	8.3
Cc1ccc([C@H]2N[C@]3(CCCN(Cc4ccccc4)C3=O)[C@H]3C(=O)N(C)C(=O)[C@@H]23)cc1	/	/	1.1	/	-2.4	/	/	/	/	/
Cc1cccc(/C=C2\Sc3ccc(C(=O)N4CCC(C(N)=O)CC4)cc3N(C)C2=O)c1	-2.8	/	7.5	9.4	60.2*	/	17.6	26.0	5.9	5.5
CC1Cc2cccc3ccc(=O)n(c23)C1 (centres undefined)	/	/	10.9	/	-30.3	/	/	/	/	/
O=C(NCCN1CCCC1)C(c1ccccc1)c1ccccc1	-4.2	/	4.6	11.5	-7.3	/	/	/	/	/
O=C(NC1CCCCC1)c1cccc2c(-c3ccc(F)c(F)c3)coc12	/	/	1.8	/	19.2	/	/	/	/	/
CCCCN1C(=O)C(CC(=O)NCCc2ccccn2)CC(C(=O)N(CC)CC)=C1C (centres undefined)	/	/	1.6	/	-1.0	/	/	/	/	/
CN(C)S(=O)(=O)n1cc(/C=C(\NC(=O)c2ccccc2Cl)C(=O)NCCN2CCOCC2)c2ccccc21	6.3	/	21.1	-9.4	73.3*	/	23.7*	44.1	11.4	12.5
SMILES	LANA-H2A inh	TRPN1 ag	TAAR1 agonist	GPR7 antag	TAAR1 antagonist	TRPML3 ag	nonsel antag count	TAAR1 antag conf	Ga16 nonsel ag	TAAR1 ag count
CC(C)(C)OC(=O)N1CCC[C@@H]1C(=O)N1CCC[C@H]1C(=O)NCc1ccccc1	/	/	1.0	/	-15.1	/	/	/	/	/
COCCNC(=O)C1CCCN(C(=O)c2csc3ccccc23)CC1 (centres undefined)	/	/	4.7	/	-15.1	/	/	/	/	/
N=c1c2c(ncn1Cc1ccco1)Oc1c(ccc3ccccc13)C2c1ccccc1 (centres undefined)	7.7	1.6	0.2	-3.7	57.6*	0.8	14.2	14.0	6.5	35.0
CC(C)[C@@H]1Cc2[nH]c(=O)[nH]c(=O)c2[C@H](C)O1	/	/	1.0	/	4.4	/	/	/	/	/
COc1ccccc1/C=C/C(=O)OCC(=O)Nc1c(C)nn(-c2ccccc2)c1C	-4.6	/	21.5	/	66.2*	/	21.5*	43.7	10.1	6.3
O=C(CCc1nc(-c2ccc(Cl)cc2)no1)NCc1ccccc1CN1CCOCC1	-3.7	/	8.8	/	4.0	/	/	/	/	/
O=C(CSc1nnc(Nc2ccccc2)s1)Nc1ccc(S(=O)(=O)N2CCOCC2)cc1	-5.6	3.0	26.3	-6.2	56.7*	0.9	36.2*	36.9	7.9	12.3
COc1ccc(CCN2C(=O)c3[nH]nc(-c4ccccc4O)c3C2c2cccc(Cl)c2)cc1 (centres undefined)	-0.9	-1.4	12.2	-12.2	58.7*	0.0	19.4	40.0	8.1	11.6
NC(c1ccc(F)c(F)c1)c1nc(-c2ccc3ccccc3c2)cs1 (centres undefined)	/	/	2.2	/	8.2	/	/	/	/	/
O=C(c1cc(-c2ccncc2)nc2ccc(Cl)cc12)N1CCN(Cc2ccc3c(c2)OCO3)CC1	-2.0	2.1	19.6	-2.4	58.5*	1.3	31.8*	53.1*	9.7	10.4
CN(C)S(=O)(=O)N1CCC(Oc2cccc(C(=O)NCCC3=CCCCC3)c2)CC1	3.0	/	12.7	21.1	81.3*	/	43.3*	60.2*	12.7*	8.3
COc1ccccc1N1CCN(C(=O)c2cccc(C(=O)N3CCN(c4ccccc4OC)CC3)c2)CC1	-1.8	/	17.2	-14.1	54.5*	/	27.3*	48.8*	8.7	9.6
